Two compounds from ChEMBL document CHEMBL1153607, “Synthesis and anti-tumor activities of some new pyridines and pyrazolo[1,5-a]pyrimidines” (Eur J Med Chem, 2009) can be followed below.

≈ marks a conversion by molar mass, not a printed value. Calls of active or inactive are those of the source. The rule behind the calls is not given here.

Common to all, as to type: functional, cell-based
Assay [1] relates to HeLa. Description: Antitumor activity against human HeLa cells after 48 hrs by SRB assay. The gist of the method:
(§1)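 Cells seeded at 10⁴/well and left overnight to attach, then exposed to compound for 48 h at 37 °C, 5% CO₂, in triplicate wells per dose. Cells were fixed and stained with sulforhodamine B in acetic acid, washed four times with 1% acetic acid, and bound dye was extracted with tris–EDTA. Absorbance was read on an ELISA reader. IC50 (50% growth inhibition) was taken from the survival curve.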
(The SRB assay estimates cell density from bound dye.)

Assay [2] has as its system HepG2. Kind of assay: Antitumor activity against human HepG2 cells after 48 hrs by SRB assay. The settings on record: HepG2, 48 h. The essentials:
as §1

Assay [3] has as its system MCF7. Description: Antitumor activity against human MCF7 cells after 48 hrs by SRB assay. The settings on record: MCF7, 48 h. The gist of the method:
as §1

Assay [4] deals with MCF7. Description: Antitumor activity against human MCF7 cells assessed as decrease in survival fraction at > 2.5 ug/ml by SRB assay. The essentials: (§2)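 Monolayers seeded at 10⁴ cells/well were allowed to attach overnight, then treated with compound for 48 h at 37 °C, 5% CO₂, with triplicate wells per dose. Cells were fixed and stained with sulforhodamine B, washed with 1% acetic acid, and dye was solubilised in tris–EDTA before absorbance reading. Surviving fraction was plotted against compound concentration for each cell line.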

The test system of assay [5] is HCT-116. Description: Antitumor activity against human HCT116 cells after 48 hrs by SRB assay. The note with it: HCT-116, 48 h. The essentials:
as §1

Assay [6] has as its system HCT-116. Kind of assay: Antitumor activity against human HCT116 cells assessed as decrease in survival fraction at 1 ug/ml by SRB assay. The gist of the method:
as §2

Assay [7] has as its system MCF7. Kind of assay: Antitumor activity against human MCF7 cells assessed as decrease in survival fraction at > 1 ug/ml by SRB assay. The gist of the method: as §2
Assay [8] concerns MCF7. Description: Antitumor activity against human MCF7 cells assessed as decrease in survival fraction at 1 ug/ml by SRB assay. The essentials:
as §2

Assay [9] concerns HeLa. Kind of assay: Antitumor activity against human HeLa cells assessed as decrease in survival fraction at 1 ug/ml by SRB assay. The essentials: as §2

By IC50 is commonly meant the concentration needed to halve the response being measured. A lower IC50 goes with inhibition by little substance. `O=C(Nc1ccc(Cl)cc1)c1c(Nc2ccccc2)nn2ccc(-c3ccc4ccccc4c3)nc12`: the half-inhibitory concentration (IC50) in assay [1] stood at 0.4 µg/mL (≈ 0.816 µM); in assay [2], 1.88 µg/mL (≈ 3.84 µM); in assay [3], 0.74 µg/mL (≈ 1.51 µM); in assay [5] it was 0.54 µg/mL (≈ 1.1 µM). Further, the result in assay [4], in [6], in [7], in assay [8] and in assay [9] was Active.
With `N#Cc1ccc(-c2ccc3ccccc3c2)[nH]c1=S`, the IC50 in assay [1] is 0.6 µg/mL (≈ 2.29 µM); in [2], 1.01 µg/mL (≈ 3.85 µM); in assay [3], 0.34 µg/mL (≈ 1.3 µM); in assay [5], 0.49 µg/mL (≈ 1.87 µM). For the same compound, the result in assay [4], in assay [7] and in assay [8] was Active.
